In ChEMBL document CHEMBL4351031, “The development of 2-acetylphenol-donepezil hybrids as multifunctional agents for the treatment of Alzheimer's disease” (Bioorg Med Chem Lett, 2019):
Active and inactive are the calls of the source. No cut-off for these calls is given here.

Key:
[1] = target: Cholinesterase (Equus caballus) (UniProt P81908); assay: Inhibition of equine serum BuChE using S-butyrylthiocholine chloride as substrate at 50 uM incubated for 15 mins by Ellman's method relative to control
[2] = target: T1, Amine oxidase [flavin-containing] B (Homo sapiens, UniProt P27338); assay: Inhibition of human recombinant MAO-B using kynuramine as substrate measured after 30 mins by fluorimetric assay
T1 sequence (P27338 whole entry): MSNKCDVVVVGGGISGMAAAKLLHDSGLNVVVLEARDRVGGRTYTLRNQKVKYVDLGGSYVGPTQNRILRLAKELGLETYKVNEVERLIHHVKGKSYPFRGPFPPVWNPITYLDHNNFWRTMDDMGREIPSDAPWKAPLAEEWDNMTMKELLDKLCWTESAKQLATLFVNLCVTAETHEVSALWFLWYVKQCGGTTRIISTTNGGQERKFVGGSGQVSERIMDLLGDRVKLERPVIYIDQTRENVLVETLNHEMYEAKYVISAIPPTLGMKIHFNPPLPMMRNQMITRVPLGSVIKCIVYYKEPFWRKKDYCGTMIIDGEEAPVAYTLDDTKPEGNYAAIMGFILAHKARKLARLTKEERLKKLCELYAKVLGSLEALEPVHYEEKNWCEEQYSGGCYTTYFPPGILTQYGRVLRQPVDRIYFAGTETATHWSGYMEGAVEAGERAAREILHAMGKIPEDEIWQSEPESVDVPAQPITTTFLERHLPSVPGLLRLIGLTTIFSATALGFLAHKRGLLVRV

MAO-A = target: T2, MAO-A (Homo sapiens, UniProt P21397); assay: Inhibition of human recombinant MAO-A using kynuramine as substrate at 10 uM measured after 30 mins by fluorimetric assay relative to control; settings: probe kynuramine
T2 sequence (P21397 whole entry): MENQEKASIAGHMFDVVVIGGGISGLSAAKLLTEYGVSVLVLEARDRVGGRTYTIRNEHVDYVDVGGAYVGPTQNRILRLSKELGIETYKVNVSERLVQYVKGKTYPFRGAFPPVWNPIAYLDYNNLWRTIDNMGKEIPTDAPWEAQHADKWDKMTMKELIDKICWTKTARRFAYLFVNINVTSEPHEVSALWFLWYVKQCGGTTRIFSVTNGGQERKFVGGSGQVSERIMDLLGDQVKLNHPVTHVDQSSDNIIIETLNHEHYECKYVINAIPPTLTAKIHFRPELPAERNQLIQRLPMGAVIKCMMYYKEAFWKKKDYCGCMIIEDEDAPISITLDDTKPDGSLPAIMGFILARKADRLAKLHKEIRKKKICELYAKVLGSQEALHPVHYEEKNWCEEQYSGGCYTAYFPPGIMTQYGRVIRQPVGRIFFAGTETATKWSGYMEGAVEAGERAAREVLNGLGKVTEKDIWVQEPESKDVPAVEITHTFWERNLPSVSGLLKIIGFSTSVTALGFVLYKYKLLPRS

Acetylcholinesterase = Acetylcholinesterase (Electrophorus electricus, UniProt O42275); assay: Inhibition of electric eel AChE using acetylthiocholine iodide incubated for 15 mins as substrate by Ellman's method
Cholinesterase = Cholinesterase (Equus caballus, UniProt P81908); assay: Inhibition of equine serum BuChE using S-butyrylthiocholine chloride as substrate incubated for 15 mins by Ellman's method
Summary of the method: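 Modified Ellman method using equine serum BuChE. […] Values are the mean of three independent experiments, each run in triplicate, with SD.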

[3] = target: T3, Amine oxidase [flavin-containing] A (Homo sapiens, UniProt P21397); assay: Inhibition of human recombinant MAO-A using kynuramine as substrate measured after 30 mins by fluorimetric assay
T3 sequence (P21397 whole entry): T2 sequence (P21397 whole entry)
Summary of the method: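 Recombinant human MAO-A inhibition measured by a fluorimetric assay. Each value is the mean of three independent experiments, each run in triplicate, with SD reported.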

[4] = Selectivity index, ratio of IC50 for equine serum BuChE using S-butyrylthiocholine chloride as substrate to IC50 for electric eel AChE using acetylthiocholine iodide as substrate by Ellman's method
Summary of the method: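 Selectivity index is IC50(eqBuChE)/IC50(EeAChE). Both IC50s come from the modified Ellman method, using Electrophorus electricus AChE and equine serum BuChE. Each IC50 is the mean of three independent experiments, each run in triplicate.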

[5] = Metal chelating activity assessed as Fe2+-compound complex formation at 37.5 uM measured after 30 mins in presence of 37.5 uM FeSO4 by UV-vis spectrophotometric analysis
[6] = Metal chelating activity assessed as Cu2+-compound complex formation measured as red shift in absorption spectra at 37.5 uM measured after 30 mins in presence of 37.5 uM CuCl2 by UV-vis spectrophotometric analysis
[7] = Permeability of the compound at 100 ug/ml measured after compound dilution in PBS/EtOH buffer (70:30) by PAMPA-BBB assay
[8] = Metal chelating activity assessed as Al3+-compound complex formation at 37.5 uM measured after 30 mins in presence of 37.5 uM AlCl3 by UV-vis spectrophotometric analysis
[9] = Metal chelating activity assessed as Zn2+-compound complex formation at 37.5 uM measured after 30 mins in presence of 37.5 uM ZnCl2 by UV-vis spectrophotometric analysis
[10] = target: Acetylcholinesterase (Electrophorus electricus) (UniProt O42275); assay: Mixed inhibition of electric eel AChE at 1.5 to 6 uM preincubated with enzyme for 15 mins followed by substrate addition using acetylthiocholine iodide as substrate by double reciprocal Lineweaver-Burk plot analysis
[11] = Metal chelating activity assessed as mole fraction of the compound required for Cu2+ -compound complex formation at stoichiometry ratio of 1:1 at 37.5 uM measured after 30 mins in presence of 3.75 to 93.75 uM CuCl2 by UV-vis spectrophotometric analysis
Summary of the method: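 Cu2+ complex stoichiometry determined by the molar ratio method. Ascending amounts of CuCl2 were added to the test compound, at a final concentration of 37.5 μM. Absorbance was plotted against mole fraction, and the stoichiometry was taken from the intersection of two fitted straight lines. The final Cu2+ concentration started at 3.75 μM.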

Acetylcholinesterase, sequence (O42275 whole entry): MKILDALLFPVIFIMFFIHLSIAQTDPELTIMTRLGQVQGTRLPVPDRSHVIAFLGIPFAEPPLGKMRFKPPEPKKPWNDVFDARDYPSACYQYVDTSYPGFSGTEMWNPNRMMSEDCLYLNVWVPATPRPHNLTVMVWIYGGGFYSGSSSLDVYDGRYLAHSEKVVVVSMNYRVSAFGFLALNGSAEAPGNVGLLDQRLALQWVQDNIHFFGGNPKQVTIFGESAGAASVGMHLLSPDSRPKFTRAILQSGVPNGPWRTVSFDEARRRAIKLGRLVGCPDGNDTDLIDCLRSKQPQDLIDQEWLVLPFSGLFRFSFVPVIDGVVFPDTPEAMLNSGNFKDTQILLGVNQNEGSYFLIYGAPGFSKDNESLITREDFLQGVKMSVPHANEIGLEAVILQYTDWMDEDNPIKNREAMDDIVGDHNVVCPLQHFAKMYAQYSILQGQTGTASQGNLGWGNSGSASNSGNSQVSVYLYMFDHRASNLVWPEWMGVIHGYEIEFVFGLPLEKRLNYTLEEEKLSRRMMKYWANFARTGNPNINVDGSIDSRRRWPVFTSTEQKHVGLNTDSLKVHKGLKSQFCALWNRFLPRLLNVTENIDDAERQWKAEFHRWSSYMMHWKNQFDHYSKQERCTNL
Cholinesterase (Equus caballus), sequence (P81908 whole entry): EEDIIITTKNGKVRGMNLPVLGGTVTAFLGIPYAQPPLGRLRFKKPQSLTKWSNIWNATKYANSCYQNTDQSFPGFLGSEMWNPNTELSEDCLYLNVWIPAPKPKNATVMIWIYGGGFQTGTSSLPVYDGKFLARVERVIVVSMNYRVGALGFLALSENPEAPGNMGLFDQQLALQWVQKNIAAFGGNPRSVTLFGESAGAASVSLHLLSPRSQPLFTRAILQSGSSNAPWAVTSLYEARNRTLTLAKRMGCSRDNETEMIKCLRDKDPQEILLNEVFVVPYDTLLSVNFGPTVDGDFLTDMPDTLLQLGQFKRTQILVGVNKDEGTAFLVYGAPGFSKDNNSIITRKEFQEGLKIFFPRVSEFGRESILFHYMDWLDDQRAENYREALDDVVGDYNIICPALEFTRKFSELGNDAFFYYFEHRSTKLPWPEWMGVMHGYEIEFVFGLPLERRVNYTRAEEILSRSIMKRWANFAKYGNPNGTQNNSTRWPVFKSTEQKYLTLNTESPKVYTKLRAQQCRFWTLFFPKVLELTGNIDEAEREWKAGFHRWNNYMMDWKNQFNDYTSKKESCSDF
Cholinesterase, sequence (P81908 whole entry): as above
Acetylcholinesterase (Electrophorus electricus), sequence (O42275 24-633 limits assumed): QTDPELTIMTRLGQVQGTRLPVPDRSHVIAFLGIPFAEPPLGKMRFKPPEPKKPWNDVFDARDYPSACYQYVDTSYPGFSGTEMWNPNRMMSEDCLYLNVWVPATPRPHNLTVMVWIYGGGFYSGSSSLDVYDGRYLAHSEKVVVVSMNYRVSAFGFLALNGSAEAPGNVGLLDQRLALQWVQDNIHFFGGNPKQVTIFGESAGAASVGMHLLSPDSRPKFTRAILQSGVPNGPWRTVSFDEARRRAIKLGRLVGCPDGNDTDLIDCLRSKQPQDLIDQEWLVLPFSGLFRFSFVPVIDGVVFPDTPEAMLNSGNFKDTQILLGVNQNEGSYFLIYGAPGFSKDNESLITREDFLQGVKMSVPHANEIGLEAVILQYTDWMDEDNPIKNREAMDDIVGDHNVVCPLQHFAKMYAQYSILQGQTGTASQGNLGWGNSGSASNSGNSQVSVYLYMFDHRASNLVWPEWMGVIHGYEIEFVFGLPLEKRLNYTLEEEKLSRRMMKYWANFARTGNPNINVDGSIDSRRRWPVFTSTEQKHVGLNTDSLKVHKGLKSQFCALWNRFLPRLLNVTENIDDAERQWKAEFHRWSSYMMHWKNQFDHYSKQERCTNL

SMILES | inhibition [1] [%] | IC50 [2] [µM] | inhibition at 0.5 h, 10 µM (MAO-A) [%] | IC50 (Acetylcholinesterase) [µM] | IC50 (Cholinesterase) [µM] | Ratio IC50 [4] | further results
CCN(CC)CCCCOc1ccc(C(C)=O)c(O)c1 | < 5 | 22.2 | < 10 | 20.9 |  |  | 
CC(=O)c1ccc(OCCCCCCN2CCc3ccccc3C2)cc1O |  | 26.9 |  | 9.2 | 32.6 | 3.5 | IC50 [3]: 21.2 µM
CCN(CC)CCCOc1ccc(C(C)=O)c(O)c1 | < 5 | 16.1 | < 10 | 26.7 |  |  | 
CCN(CCOc1ccc(C(C)=O)c(O)c1)Cc1ccccc1 | < 5 | 13.8 | < 10 | 18.9 |  |  | 
CCN(CC)CCCCCCOc1ccc(C(C)=O)c(O)c1 | < 5 | 22.1 | < 10 | 16.3 |  |  | 
COc1cc2c(cc1OC)CN(CCCOc1ccc(C(C)=O)c(O)c1)CC2 |  | 13.8 | 8.1 | 10.1 | 57.9 | 5.7 | 
CC(=O)c1ccc(OCCCCCCCCCCN2CCC(Cc3ccccc3)CC2)cc1O | 13.8 | 21.6 | < 10 | 9.2 |  |  | 
CCN(CCCCCOc1ccc(C(C)=O)c(O)c1)Cc1ccccc1 |  | 29.8 | < 10 | 5.2 | 37.2 | 7.1 | 
CCN(CC)CCOc1ccc(C(C)=O)c(O)c1 | < 5 | 11.7 | < 10 | 35.2 |  |  | 
CC(=O)c1ccc(OCCCCCCCCCN2CCN(Cc3ccccc3)CC2)cc1O |  | 21.6 |  | 6.7 | 19.8 | 2.9 | IC50 [3]: 19.7 µM
CC(=O)c1ccc(OCCCN2CCc3ccccc3C2)cc1O | < 5 | 16.7 | < 10 | 8.9 |  |  | 
CCN(CCCOc1ccc(C(C)=O)c(O)c1)Cc1ccccc1 |  | 14.9 | < 10 | 7.2 | 18.7 | 2.6 | 
CC(=O)c1ccc(OCCCN2CCC(c3ccccc3)CC2)cc1O |  | 19.8 |  | 13.4 | 29.4 | 2.2 | IC50 [3]: 24.7 µM
CC(=O)c1ccc(OCCN2CCC(Cc3ccccc3)CC2)cc1O | < 5 | 22.8 | < 10 | 16.5 |  |  | 
CC(=O)c1ccc(OCCCCN2CCc3ccccc3C2)cc1O |  | 12.8 | 6.3 | 5.9 | 47.5 | 8.1 | 
CC(=O)c1ccc(OCCCCCCCCCCN2CCN(Cc3ccccc3)CC2)cc1O | 15.1 | 17.3 |  | 6.9 |  |  | IC50 [3]: 19.8 µM
CC(=O)c1ccc(OCCCCCN2CCc3ccccc3C2)cc1O | < 5 | 15.2 | < 10 | 7.5 |  |  | 
CC(=O)c1ccc(OCCCCCCCCCN2CCC(Cc3ccccc3)CC2)cc1O | < 5 | 27.9 | < 10 | 8.5 |  |  | 
CC(=O)c1ccc(OCCCCCCCCCCCCN2CCC(Cc3ccccc3)CC2)cc1O | < 5 | 25.8 | < 10 | 9.5 |  |  | 
COc1cc2c(cc1OC)CN(CCCCOc1ccc(C(C)=O)c(O)c1)CC2 |  | 15.7 | < 10 | 15.9 | 56.4 | 3.5 | 
CCN(CCCCOc1ccc(C(C)=O)c(O)c1)Cc1ccccc1 |  | 16.6 | < 10 | 2.9 | 34.6 | 11.9 | Activity [5]: inactive; Activity [6]: Active; Papp at 100 ug/ml [7]: 151 nm/s; Activity [8]: inactive; Activity [9]: inactive; inhibition [10]: Active; Ratio (mole fraction) [11]: 0.97
CCN(CCCCCCCCCCOc1ccc(C(C)=O)c(O)c1)Cc1ccccc1 |  | 23.4 | < 10 | 6.5 | 50.7 | 7.8 | 
CCN(CCCCCCCCCCCCOc1ccc(C(C)=O)c(O)c1)Cc1ccccc1 |  | 33.1 | < 10 | 7.7 | 38.9 | 5 | 
CC(=O)c1ccc(OCCCCN2CCC(Cc3ccccc3)CC2)cc1O | < 5 | 13.5 | < 10 | 8.9 |  |  | 
CC(=O)c1ccc(OCCCCCCN2CCC(Cc3ccccc3)CC2)cc1O |  | 15.8 |  | 7.1 | 66.9 | 9.4 | IC50 [3]: 22.1 µM
CC(=O)c1ccc(OCCCCCCCCCCN2CCC(c3ccccc3)CC2)cc1O | 0.8 | 14.2 | < 10 | 18.4 |  |  | 
CC(=O)c1ccc(OCCCCCN2CCC(Cc3ccccc3)CC2)cc1O | < 5 | 20.8 | < 10 | 8.2 |  |  | 
CC(=O)c1ccc(OCCCN2CCC(Cc3ccccc3)CC2)cc1O |  | 18.7 | < 10 | 11.7 | 63.1 | 5.4 | 
CC(=O)c1ccc(OCCCCCCCCCN2CCc3ccccc3C2)cc1O | < 5 | 19.4 | < 10 | 11.6 |  |  | 
CC(=O)c1ccc(OCCN2CCN(Cc3ccccc3)CC2)cc1O | 11.2 | 10.2 |  | 6.6 |  |  | Papp at 100 ug/ml [7]: 174 nm/s; IC50 [3]: 26.1 µM
